According to ChEMBL document CHEMBL2157878, “In vitro cellular uptake and dimerization of signal transducer and activator of transcription-3 (STAT3) identify the photosensitizing and imaging-potential of isomeric photosensitizers derived from chlorophyll-a and bacteriochlorophyll-a” (J Med Chem, 2011):

Assays:
Blood [1] = assay: Drug uptake in BALB/c mouse blood xenografted with mouse Colon 26 cells at 100 uCi administered parenterally after 48 hrs by PET analysis; format: ADME, tissue-based; conditions: in vivo, other
How it was run: (§1)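 ¹²⁴I-labelled PS given by tail vein to BALB/c mice bearing Colon26 tumours (100 μCi per figure legend). Three mice per time point killed at 24, 48 and 72 h. Tumour, organs and blood weighed and counted in a γ-well counter. Uptake expressed as %ID/g.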

Stomach [2] = assay: Drug uptake in BALB/c mouse stomach xenografted with mouse Colon 26 cells at 100 uCi administered parenterally after 48 hrs by PET analysis; format: ADME, tissue-based; conditions: in vivo, other; how it was run: as §1
Heart [3] = assay: Drug uptake in BALB/c mouse heart xenografted with mouse Colon 26 cells at 100 uCi administered parenterally after 48 hrs by PET analysis; format: ADME, tissue-based; conditions: in vivo, other; how it was run: as §1
Spleen [4] = assay: Drug uptake in BALB/c mouse spleen xenografted with mouse Colon 26 cells at 100 uCi administered parenterally after 72 hrs by PET analysis; format: ADME, tissue-based; conditions: in vivo, other; how it was run: as §1
Blood [5] = assay: Drug uptake in BALB/c mouse blood xenografted with mouse Colon 26 cells at 100 uCi administered parenterally after 72 hrs by PET analysis; format: ADME, tissue-based; conditions: in vivo, other; how it was run: as §1
[6] = Drug uptake in BALB/c mouse gut xenografted with mouse Colon 26 cells at 100 uCi administered parenterally after 48 hrs by PET analysis; format: ADME, cell-based; conditions: in vivo, other; how it was run: as §1
Stomach [7] = assay: Drug uptake in BALB/c mouse stomach xenografted with mouse Colon 26 cells at 100 uCi administered parenterally after 72 hrs by PET analysis; format: ADME, tissue-based; conditions: in vivo; how it was run: as §1
Mus musculus [8] = assay: Drug uptake in mouse Colon 26 cells xenografted iv dosed BALB/c mouse after 72 hrs by PET imaging; format: ADME, organism-based; conditions: in vivo
How it was run: (§2)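 Colon26 tumors grown subcutaneously in BALB/c mice. ¹²⁴I-labeled photosensitizer given into the tail vein at 52–122 μCi. Under isoflurane/oxygen anesthesia, animals were scanned prone on a microPET for 30 min at 24, 48 and 72 h post-injection. Tumor uptake was estimated by region-of-interest calculations.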

Liver [9] = assay: Drug uptake in BALB/c mouse liver xenografted with mouse Colon 26 cells at 100 uCi administered parenterally after 48 hrs […]; format: ADME, tissue-based; conditions: in vivo; how it was run: as §1
[10] = Drug uptake in mouse Colon 26 cells implanted subcutaneously in BALB/c mouse tumor at 100 uCi administered parenterally after 72 hrs by gamma counting; format: ADME, Neoplasm; conditions: in vivo, sc; how it was run: as §1
Liver [11] = assay: Drug uptake in BALB/c mouse liver xenografted with mouse Colon 26 cells at 100 uCi administered parenterally after 24 hrs by PET analysis; format: ADME, tissue-based; conditions: in vivo, other; how it was run: as §1
Muscle tissue [12] = assay: Drug uptake in BALB/c mouse muscle xenografted with mouse Colon 26 cells at 100 uCi administered parenterally after 48 hrs by PET analysis; format: ADME, tissue-based; conditions: in vivo, other; how it was run: as §1
Mus musculus [13] = assay: Drug uptake in mouse Colon 26 cells xenografted iv dosed BALB/c mouse after 48 hrs by PET imaging; format: ADME, organism-based; conditions: in vivo; how it was run: as §2
Mus musculus [14] = assay: Drug uptake in mouse Colon 26 cells xenografted iv dosed BALB/c mouse after 24 hrs by PET imaging; format: ADME, organism-based; conditions: in vivo; how it was run: as §2
Spleen [15] = assay: Drug uptake in BALB/c mouse spleen xenografted with mouse Colon 26 cells at 100 uCi administered parenterally after 24 hrs by PET analysis; format: ADME, tissue-based; conditions: in vivo, other; how it was run: as §1
[16] = Drug uptake in mouse Colon 26 cells implanted subcutaneously in BALB/c mouse tumor at 100 uCi administered parenterally after 48 hrs by gamma counting; format: ADME, Neoplasm; conditions: in vivo, sc; how it was run: as §1
Liver [17] = assay: Drug uptake in BALB/c mouse liver xenografted with mouse Colon 26 cells at 100 uCi administered parenterally after 72 hrs by PET analysis; format: ADME, tissue-based; conditions: in vivo, other; how it was run: as §1
Kidney [18] = assay: Drug uptake in BALB/c mouse kidney xenografted with mouse Colon 26 cells at 100 uCi administered parenterally after 24 hrs by PET analysis; format: ADME, tissue-based; conditions: in vivo, other; how it was run: as §1
Muscle tissue [19] = assay: Drug uptake in BALB/c mouse muscle xenografted with mouse Colon 26 cells at 100 uCi administered parenterally after 72 hrs by PET analysis; format: ADME, tissue-based; conditions: in vivo, other; how it was run: as §1
[20] = Drug uptake in mouse Colon 26 cells implanted BALB/c mouse tumor at 100 uCi administered parenterally after 24 hrs by gamma counting; format: ADME, Neoplasm; conditions: in vivo, other; how it was run: as §1
Lung [21] = assay: Drug uptake in BALB/c mouse lungs xenografted with mouse Colon 26 cells at 100 uCi administered parenterally after 24 hrs by PET analysis; format: ADME, tissue-based; conditions: in vivo, other; how it was run: as §1
Lung [22] = assay: Drug uptake in BALB/c mouse lungs xenografted with mouse Colon 26 cells at 100 uCi administered parenterally after 72 hrs by PET analysis; format: ADME, tissue-based; conditions: in vivo, other; how it was run: as §1
Heart [23] = assay: Drug uptake in BALB/c mouse heart xenografted with mouse Colon 26 cells at 100 uCi administered parenterally after 24 hrs by PET analysis; format: ADME, tissue-based; conditions: in vivo, other; how it was run: as §1
Kidney [24] = assay: Drug uptake in BALB/c mouse kidney xenografted with mouse Colon 26 cells at 100 uCi administered parenterally after 72 hrs by PET analysis; format: ADME, tissue-based; conditions: in vivo, other; how it was run: as §1
Muscle tissue [25] = assay: Drug uptake in BALB/c mouse muscle xenografted with mouse Colon 26 cells at 100 uCi administered parenterally after 24 hrs by PET analysis; format: ADME, tissue-based; conditions: in vivo, other; how it was run: as §1
Kidney [26] = assay: Drug uptake in BALB/c mouse kidney xenografted with mouse Colon 26 cells at 100 uCi administered parenterally after 48 hrs by PET analysis; format: ADME, tissue-based; conditions: in vivo, other; how it was run: as §1
Heart [27] = assay: Drug uptake in BALB/c mouse heart xenografted with mouse Colon 26 cells at 100 uCi administered parenterally after 72 hrs by PET analysis; format: ADME, tissue-based; conditions: in vivo, other; how it was run: as §1
Blood [28] = assay: Drug uptake in BALB/c mouse blood xenografted with mouse Colon 26 cells at 100 uCi administered parenterally after 24 hrs by PET analysis; format: ADME, tissue-based; conditions: in vivo, other; how it was run: as §1
[29] = Drug uptake in BALB/c mouse gut xenografted with mouse Colon 26 cells at 100 uCi administered parenterally after 24 hrs by PET analysis; format: ADME, cell-based; conditions: in vivo, other
Stomach [30] = assay: Drug uptake in BALB/c mouse stomach xenografted with mouse Colon 26 cells at 100 uCi administered parenterally after 24 hrs by PET analysis; format: ADME, tissue-based; conditions: in vivo, other; how it was run: as §1
Lung [31] = assay: Drug uptake in BALB/c mouse lungs xenografted with mouse Colon 26 cells at 100 uCi administered parenterally after 48 hrs by PET analysis; format: ADME, tissue-based; conditions: in vivo, other; how it was run: as §1
Spleen [32] = assay: Drug uptake in BALB/c mouse spleen xenografted with mouse Colon 26 cells at 100 uCi administered parenterally after 48 hrs by PET analysis; format: ADME, tissue-based; conditions: in vivo; how it was run: as §1
[33] = Drug uptake in BALB/c mouse gut xenografted with mouse Colon 26 cells at 100 uCi administered parenterally after 72 hrs by PET analysis; format: ADME, cell-based; conditions: in vivo, other; how it was run: as §1
Spleen [34] = assay: Drug uptake in parenterally dosed BALB/c mouse spleen xenografted with mouse Colon 26 cells after 72 hrs by PET analysis; format: ADME, organism-based; conditions: in vivo
How it was run: (§3)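 Tumor-bearing BALB/c mice (Colon26, subcutaneous) received ¹²⁴I-labeled photosensitizer via the tail vein at 15–50 μCi. Three mice per time point were sacrificed at 24, 48 and 72 h. Organs were removed, weighed and counted in a γ-well counter. Uptake was expressed as %ID/g tissue.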

Intestine = assay: Drug uptake in parenterally dosed BALB/c mouse intestine xenografted with mouse Colon 26 cells after 72 hrs by PET analysis; format: ADME, organism-based; conditions: in vivo, other; how it was run: as §3
Liver [35] = assay: Drug uptake in parenterally dosed BALB/c mouse liver xenografted with mouse Colon 26 cells after 72 hrs by PET analysis; format: ADME, organism-based; conditions: in vivo; how it was run: as §3

Measured: Drug uptake

CCC1=C(C)c2cc3[nH]c(cc4nc(c5c6[nH]c(cc1n2)c(C)c6C(=O)C5)C(CCC(=O)OC)[C@@H]4C)c(C)c3C(C)OCc1cccc([124I])c1 (stereo partly drawn)
not listed: Spleen [34] | Intestine | Liver [35]
Active: all other assays above

CC[C@H]1c2cc3[nH]c4c(c5nc(cc6[nH]c(cc(n2)[C@@H]1C)c(C(C)OCc1cccc([124I])c1)c6C)C(C)=C5CCC(=O)O)CC(=O)c4c3C (stereo partly drawn)
Active: Mus musculus [8] | Spleen [34] | Mus musculus [13] | Mus musculus [14] | Intestine | Liver [35]

CCC1=C(C)c2cc3[nH]c(cc4nc(c5c6[nH]c(cc1n2)c(C)c6C(=O)C5)C(CCC(=O)O)[C@@H]4C)c(C)c3C(C)OCc1cccc([124I])c1 (stereo partly drawn)
Active: all assays above

CC[C@H]1c2cc3[nH]c4c(c5nc(cc6[nH]c(cc(n2)[C@@H]1C)c(C(C)OCc1cccc([124I])c1)c6C)C(C)=C5CCC(=O)OC)CC(=O)c4c3C (stereo partly drawn)
Active: Mus musculus [8] | Mus musculus [13] | Mus musculus [14]
